One data set concerns SH-SY5Y cells. The experiment in a line: MTT colorimetric cytotoxicity assay. The format is cell-based. Conditions: Homo sapiens, 24 h. Put shortly:
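SH-SY5Y cells were grown in DMEM with 10% FBS at 0.1 × 10^5 cells/well for 24 h at 37 °C ([…]/5% CO2) to half-confluence. After a PBS wash and 1 h in serum-free medium, cells received free or nanoparticle test compound (0.05–100 µM) or serum-free medium for 24 h. MTT (1 mg/mL) was added for 4 h; formazan was dissolved in DMSO and read at 540 nm. Viability is expressed as % of control.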

Data set [1] is described as follows: Plasma pharmacokinetics after IV administration. The class given is in vivo, Sprague-Dawley male rats. Particulars: male, Sprague-Dawley, rat, 5 mg/kg. In a few lines:
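Male Sprague-Dawley rats (8–12 weeks) received 5 mg/kg IV. Blood was taken retro-orbitally under isoflurane into K2EDTA at 0.08–24 h (nine points, 3 rats each), and plasma was stored at -85 °C. LC-MS/MS quantification used a 1.03–1026.00 ng/mL calibration with 1/x2 weighting. Noncompartmental analysis on means: AUC by mixed log-linear method, CL = Dose/AUCinf, Vss = CL×MRT.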

Data set [2] in a line: Tissue distribution after IV administration. The format is in vivo, Sprague-Dawley male rats. Conditions: for AUC0 − t: 5 mg/kg IV, rats; for Cmax: male, Sprague-Dawley, rat, iv, 5 mg/kg. In a few lines: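 Male Sprague-Dawley rats (8–12 weeks), 27 per group (free drug or one of two nanoparticle formulations), 3 rats at each of nine time points. Single 5 mg/kg IV dose. CO2 euthanasia; tissues excised, saline-rinsed, homogenized 1:4 in PBS pH 7.4, stored at −85 °C. LC-MS/MS against matrix-matched calibration (1.03–1026.00 ng/mL). Noncompartmental AUC0–t and Cmax; Kp as tissue/plasma AUC ratio; means reported.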

On to `CC(=O)c1c(C)c2cnc(Nc3ccc(N4CCNCC4)cn3)nc2n(C2CCCC2)c1=O` [Palbo, Palbociclib], for which half-maximal inhibition in the data set on SH-SY5Y cells (IC50) was put at 860 nM. Also, the total exposure AUC(0-inf) in data set [1] was 1920 ng·h/mL. The molecule further gave a clearance in data set [1] (CL, 5 mg/kg IV, rats) of 21.8 mL/min/kg. Besides, the “AUC0 − t” value in data set [2] (brain posterior region) amounted to 757.5 ng·h/g; in data set [2] (cerebellum), 402.5 ng·h/g; in data set [2] (frontal cortex), 383.8 ng·h/g. Further, the Cmax in data set [2] (cerebellum) was 120 ng/g; in data set [2] (frontal cortex) it was 129 ng/g; in data set [2] (kidney), 485 ng/g; in data set [2] (liver) it was 2440 ng/g; in data set [2] (lungs), 12700 ng/g; in data set [2] (posterior brain region), 162 ng/g.

The values are drawn from PMC12322058 (Scientific Reports, 2025).
